pEC50: −log10 of the molar value.
Assays:
[1] = biological target: hERG (Homo sapiens, UniProt Q12809); assay: Displacement of [35S]-MK-0499 from human ERG at 10 uM; conditions: probe [35S]-MK-0499
Procedure, shortened: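 hERG binding was measured as displacement of 35S-labeled MK-0499 at single test concentrations.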

[2] = system: Rattus norvegicus; assay: Analgesic activity in rat SNL neuropathic pain model assessed as reversal of mechanical allodynia at 10 mg/kg, po after 1 hr; format: functional
[3] = system: Canis familiaris; assay: Cardiotoxicity in vagotomized dog assessed as PR interval at 1 to 10 mg/kg, iv up to 90 mins; format: toxicity, organism-based, Canis lupus familiaris; design: dose 1-10 mg/kg, route intravenous; conditions: in vivo, 1.5 h
Procedure, shortened: (§1)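 Anesthetized, vagotomized dogs received an intravenous infusion in sequential rising cumulative doses of 1, 3 and 10 mg/kg. MAP, HR, QRS, PR and QTc were monitored, with plasma exposure sampled at the indicated time points (n = 3).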

[4] = system: Mus musculus; assay: Antinociceptive activity in Cav2.2 deficient mouse SNL neuropathic pain model assessed as reversal of mechanical allodynia at 30 mg/kg, po after 2 hrs; format: functional
Procedure, shortened: (§2)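 Cav2.2+/+ and Cav2.2−/− mice underwent spinal nerve ligation, then got a single 30 mg/kg oral dose. Mechanical allodynia was scored 2 h postdose.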

[5] = Metabolic stability in human liver microsomes assessed as compound remaining at 1 uM after 1 hr; format: ADME, Microsome; conditions: read-out: Stability
Procedure, shortened: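 Compound at 1 μM was incubated with human or rat liver microsomes (1 mg/mL) for 1 h, and the percentage of parent remaining was determined.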

[6] = biological target: Cav1.2 (Homo sapiens, UniProt Q13936); assay: Inhibition of Cav1.2 assessed as inhibition of calcium flux at 1 uM by cell based FLIPR assay
Sequence of Cav1.2 (Q13936 whole entry): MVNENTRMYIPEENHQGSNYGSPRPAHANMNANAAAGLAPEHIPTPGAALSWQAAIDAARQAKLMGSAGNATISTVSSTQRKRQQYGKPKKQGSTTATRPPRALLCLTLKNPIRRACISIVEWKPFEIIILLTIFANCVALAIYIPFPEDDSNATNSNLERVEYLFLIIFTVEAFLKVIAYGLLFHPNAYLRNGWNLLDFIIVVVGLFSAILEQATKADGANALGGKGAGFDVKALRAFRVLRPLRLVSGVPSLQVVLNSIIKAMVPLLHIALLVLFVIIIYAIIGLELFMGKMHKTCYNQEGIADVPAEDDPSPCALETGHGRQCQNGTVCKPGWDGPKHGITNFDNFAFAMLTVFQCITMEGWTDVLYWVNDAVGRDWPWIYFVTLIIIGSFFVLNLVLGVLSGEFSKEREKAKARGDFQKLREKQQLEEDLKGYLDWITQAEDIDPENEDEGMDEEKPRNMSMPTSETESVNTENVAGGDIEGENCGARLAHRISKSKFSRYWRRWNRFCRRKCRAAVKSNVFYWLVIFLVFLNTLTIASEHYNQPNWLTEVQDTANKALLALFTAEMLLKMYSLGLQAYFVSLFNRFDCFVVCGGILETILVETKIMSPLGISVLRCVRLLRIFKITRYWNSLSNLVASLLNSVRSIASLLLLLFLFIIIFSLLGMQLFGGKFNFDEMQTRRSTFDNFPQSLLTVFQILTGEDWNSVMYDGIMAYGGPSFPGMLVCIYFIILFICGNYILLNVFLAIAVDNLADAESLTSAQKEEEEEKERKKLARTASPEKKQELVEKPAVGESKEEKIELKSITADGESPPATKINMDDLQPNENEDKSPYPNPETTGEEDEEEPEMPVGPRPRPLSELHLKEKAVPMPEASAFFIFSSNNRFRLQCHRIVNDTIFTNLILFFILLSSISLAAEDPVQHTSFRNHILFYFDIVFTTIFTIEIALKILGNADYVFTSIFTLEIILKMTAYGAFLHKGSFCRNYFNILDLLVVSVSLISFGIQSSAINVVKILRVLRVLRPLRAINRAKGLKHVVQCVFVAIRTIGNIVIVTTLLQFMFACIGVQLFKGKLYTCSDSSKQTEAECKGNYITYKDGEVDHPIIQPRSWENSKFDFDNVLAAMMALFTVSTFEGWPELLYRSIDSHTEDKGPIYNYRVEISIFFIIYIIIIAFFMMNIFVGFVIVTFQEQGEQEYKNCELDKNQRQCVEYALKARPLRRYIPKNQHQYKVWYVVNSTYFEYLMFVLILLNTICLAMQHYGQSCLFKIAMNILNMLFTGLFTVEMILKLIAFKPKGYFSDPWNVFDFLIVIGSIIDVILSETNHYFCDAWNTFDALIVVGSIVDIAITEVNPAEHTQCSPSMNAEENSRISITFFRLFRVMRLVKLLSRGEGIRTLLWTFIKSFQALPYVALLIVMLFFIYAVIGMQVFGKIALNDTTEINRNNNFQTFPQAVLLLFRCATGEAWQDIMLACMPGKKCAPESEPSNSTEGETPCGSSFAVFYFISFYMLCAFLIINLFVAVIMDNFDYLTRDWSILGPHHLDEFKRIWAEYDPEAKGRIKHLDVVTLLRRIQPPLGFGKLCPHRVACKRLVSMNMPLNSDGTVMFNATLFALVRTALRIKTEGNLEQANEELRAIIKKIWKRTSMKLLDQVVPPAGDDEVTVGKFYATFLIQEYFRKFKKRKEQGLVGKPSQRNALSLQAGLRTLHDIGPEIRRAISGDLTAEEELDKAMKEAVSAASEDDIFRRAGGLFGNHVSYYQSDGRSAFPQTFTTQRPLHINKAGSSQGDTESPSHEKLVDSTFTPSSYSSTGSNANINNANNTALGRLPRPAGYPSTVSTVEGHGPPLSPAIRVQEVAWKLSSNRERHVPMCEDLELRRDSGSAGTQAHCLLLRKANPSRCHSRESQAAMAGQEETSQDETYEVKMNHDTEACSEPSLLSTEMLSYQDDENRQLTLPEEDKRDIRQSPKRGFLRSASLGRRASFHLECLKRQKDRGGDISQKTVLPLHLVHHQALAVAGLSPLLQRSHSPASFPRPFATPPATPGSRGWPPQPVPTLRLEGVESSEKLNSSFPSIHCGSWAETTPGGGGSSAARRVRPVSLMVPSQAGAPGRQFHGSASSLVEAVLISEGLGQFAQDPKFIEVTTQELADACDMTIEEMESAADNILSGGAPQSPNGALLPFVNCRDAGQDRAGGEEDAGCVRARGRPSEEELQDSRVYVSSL
Procedure, shortened: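 Cav1.2 counterscreen using a related calcium-influx FLIPR assay, run as % inhibition at single concentrations or as a titration.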

[7] = Half life in rat at 3 mg/kg, po and 1 mg/kg, iv; format: ADME, organism-based; conditions: in vivo
Procedure, shortened: (§3)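 Rat pharmacokinetics from iv and po arms: 0.6 mg/kg iv with 1.8 mg/kg po, or 1 mg/kg iv with 3 mg/kg po. AUC was normalized to po dose (μM·h·kg/mg). Clearance (mL/min/kg) and half-life come from the iv arm, and F% is oral bioavailability.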

[8] = system: Rattus norvegicus; assay: Antinociceptive activity in rat assessed as reversal of complete Freund's adjuvant-induced pain at 30 mg/kg, po after 3 hrs; format: functional
Procedure, shortened: (§4)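 In the rat CFA inflammatory pain model, compound was given orally at 30 mg/kg and allodynia was read at 1 and 3 h postdose. Average % reversal = (postdose − predose)/(preinjury − predose) for each rat, n = 6. Plasma exposure at 3 h was measured in satellite rats (n = 2).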

[9] = Drug level rat brain at 100 mg/kg, po after 3 hrs; format: ADME, organism-based; design: dose 100 mg/kg, route oral; conditions: read-out: Drug uptake
Procedure, shortened: (§5)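 Rats were dosed orally at 100 mg/kg, motor coordination was tested on a rota-rod 3 h later, and plasma and brain exposure were then measured.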

[10] = system: Canis familiaris; assay: Cardiotoxicity in vagotomized dog assessed as mean arterial pressure at 1 to 10 mg/kg, iv up to 90 mins; format: toxicity, organism-based, Canis lupus familiaris, Artery; design: dose 1-10 mg/kg, route intravenous; conditions: in vivo, 1.5 h; procedure, shortened: as §1
[11] = system: Rattus norvegicus; assay: Antinociceptive activity in po dosed rat assessed as reversal of complete Freund's adjuvant-induced pain after 3 hrs; format: functional, organism-based; procedure, shortened: as §4
[12] = biological target: T1, Nuclear receptor subfamily 1 group I member 2 (Homo sapiens, UniProt O75469); assay: Activation of PXR
T1 sequence (O75469 whole entry): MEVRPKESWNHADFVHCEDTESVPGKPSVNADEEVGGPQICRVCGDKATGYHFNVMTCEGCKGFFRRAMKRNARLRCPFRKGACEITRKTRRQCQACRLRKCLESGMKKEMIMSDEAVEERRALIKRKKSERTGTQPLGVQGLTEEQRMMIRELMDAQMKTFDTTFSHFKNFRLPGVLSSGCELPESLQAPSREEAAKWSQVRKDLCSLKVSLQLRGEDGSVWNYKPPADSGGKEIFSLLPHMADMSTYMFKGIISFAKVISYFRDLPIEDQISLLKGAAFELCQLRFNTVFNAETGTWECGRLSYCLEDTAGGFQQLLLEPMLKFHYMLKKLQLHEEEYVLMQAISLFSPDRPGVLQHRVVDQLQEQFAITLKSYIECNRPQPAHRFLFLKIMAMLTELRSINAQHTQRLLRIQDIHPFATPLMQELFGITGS
Procedure, shortened: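 PXR activation read as EC50, with maximal activation given as % at 10 μM.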

[13] = Plasma concentration rat at 100 mg/kg, po after 3 hrs; format: ADME, organism-based; design: dose 100 mg/kg, route oral
Procedure, shortened: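 Rat rota-rod motor coordination study; single 100 mg/kg oral dose; plasma and brain exposure determined 3 h postdose.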

[14] = system: Rattus norvegicus; assay: Dose normalized AUC in rat at 3 mg/kg, po and 1 mg/kg, iv; format: ADME, organism-based; conditions: in vivo; procedure, shortened: as §3
[15] = biological target: Voltage-dependent N-type calcium channel subunit alpha-1B (Homo sapiens, UniProt Q00975); assay: Inhibition of human Cav2.2 expressed CBK cells assessed as inhibition of channel current at 3 uM at holding membrane potential -40 mV by conventional patch clamp electrophysiology assay
Sequence of Voltage-dependent N-type calcium channel subunit alpha-1B (Q00975 whole entry, looked up): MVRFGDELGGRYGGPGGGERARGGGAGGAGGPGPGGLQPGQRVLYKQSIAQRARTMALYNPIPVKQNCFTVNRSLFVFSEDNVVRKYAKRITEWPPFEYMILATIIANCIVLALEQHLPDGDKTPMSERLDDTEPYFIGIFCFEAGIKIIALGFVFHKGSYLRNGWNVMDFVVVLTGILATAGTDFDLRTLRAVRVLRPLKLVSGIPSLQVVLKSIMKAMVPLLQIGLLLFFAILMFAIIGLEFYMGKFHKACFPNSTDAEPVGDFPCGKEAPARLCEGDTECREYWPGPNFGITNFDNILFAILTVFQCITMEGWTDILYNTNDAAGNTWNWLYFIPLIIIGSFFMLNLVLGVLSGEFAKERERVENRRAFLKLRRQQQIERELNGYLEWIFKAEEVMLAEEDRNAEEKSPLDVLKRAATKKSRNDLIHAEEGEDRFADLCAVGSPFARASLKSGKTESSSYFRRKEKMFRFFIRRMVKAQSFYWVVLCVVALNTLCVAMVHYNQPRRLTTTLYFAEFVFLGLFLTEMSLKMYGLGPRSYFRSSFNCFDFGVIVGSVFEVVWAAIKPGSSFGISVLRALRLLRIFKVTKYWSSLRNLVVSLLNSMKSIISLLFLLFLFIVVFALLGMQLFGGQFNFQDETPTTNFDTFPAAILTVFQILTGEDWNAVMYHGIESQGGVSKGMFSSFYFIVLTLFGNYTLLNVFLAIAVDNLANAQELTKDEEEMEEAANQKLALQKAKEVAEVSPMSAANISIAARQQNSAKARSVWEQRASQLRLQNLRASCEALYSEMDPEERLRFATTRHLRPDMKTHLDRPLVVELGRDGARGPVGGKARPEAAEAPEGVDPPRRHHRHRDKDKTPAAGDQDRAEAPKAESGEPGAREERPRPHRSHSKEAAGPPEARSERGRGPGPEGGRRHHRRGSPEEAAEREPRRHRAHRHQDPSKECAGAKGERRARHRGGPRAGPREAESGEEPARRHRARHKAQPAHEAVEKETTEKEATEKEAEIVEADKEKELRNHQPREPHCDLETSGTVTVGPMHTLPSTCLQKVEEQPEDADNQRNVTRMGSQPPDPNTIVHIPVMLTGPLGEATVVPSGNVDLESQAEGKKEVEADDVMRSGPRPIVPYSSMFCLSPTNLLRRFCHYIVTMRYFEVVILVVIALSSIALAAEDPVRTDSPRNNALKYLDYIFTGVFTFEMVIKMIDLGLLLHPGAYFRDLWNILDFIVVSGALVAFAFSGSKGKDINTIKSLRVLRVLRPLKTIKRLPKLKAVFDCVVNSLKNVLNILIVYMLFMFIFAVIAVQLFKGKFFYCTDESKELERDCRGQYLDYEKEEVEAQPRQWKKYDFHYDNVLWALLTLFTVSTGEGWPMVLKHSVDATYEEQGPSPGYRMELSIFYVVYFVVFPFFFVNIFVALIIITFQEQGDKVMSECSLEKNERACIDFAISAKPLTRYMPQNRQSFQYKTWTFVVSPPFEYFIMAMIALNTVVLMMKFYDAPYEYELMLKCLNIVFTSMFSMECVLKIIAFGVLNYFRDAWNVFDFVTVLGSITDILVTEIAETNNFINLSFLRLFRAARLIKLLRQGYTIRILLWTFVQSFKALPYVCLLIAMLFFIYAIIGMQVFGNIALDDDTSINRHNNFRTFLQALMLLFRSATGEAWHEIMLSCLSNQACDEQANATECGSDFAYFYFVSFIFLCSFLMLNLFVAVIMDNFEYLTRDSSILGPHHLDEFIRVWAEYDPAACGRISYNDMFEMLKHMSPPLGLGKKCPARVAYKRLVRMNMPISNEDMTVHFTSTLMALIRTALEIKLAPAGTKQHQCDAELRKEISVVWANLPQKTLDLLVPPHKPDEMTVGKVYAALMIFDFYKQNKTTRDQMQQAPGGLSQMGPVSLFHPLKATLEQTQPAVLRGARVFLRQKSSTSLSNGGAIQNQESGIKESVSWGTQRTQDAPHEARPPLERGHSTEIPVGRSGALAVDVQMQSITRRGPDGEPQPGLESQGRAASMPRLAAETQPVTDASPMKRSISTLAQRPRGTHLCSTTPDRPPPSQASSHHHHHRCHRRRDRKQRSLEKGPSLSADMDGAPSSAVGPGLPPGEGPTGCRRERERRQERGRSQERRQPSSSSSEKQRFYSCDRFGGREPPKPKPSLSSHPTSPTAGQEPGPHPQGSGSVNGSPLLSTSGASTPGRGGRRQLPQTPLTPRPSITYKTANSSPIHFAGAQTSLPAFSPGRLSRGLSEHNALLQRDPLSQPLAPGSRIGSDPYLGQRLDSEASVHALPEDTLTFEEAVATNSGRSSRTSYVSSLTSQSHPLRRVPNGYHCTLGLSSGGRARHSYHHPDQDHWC
Procedure, shortened: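 Cav2.2 current block was measured at a depolarized (−40 mV) or hyperpolarized (−90 mV) potential. At −40 mV, n = 2, 3, 4 and 1 at 0.3, 1, 3 and 10 μM. At −90 mV, n = 4 and 6 at 3 and 10 μM. Values are mean ± SEM.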

[16] = system: Canis familiaris; assay: Cardiotoxicity in vagotomized dog assessed as QTc interval at 1 to 10 mg/kg, iv up to 90 mins; format: toxicity, organism-based, Canis lupus familiaris; design: dose 1-10 mg/kg, route intravenous; conditions: in vivo, 1.5 h; procedure, shortened: as §1
[17] = system: Mus musculus; assay: Antinociceptive activity in Cav2.2 expressing wild type mouse SNL neuropathic pain model assessed as reversal of mechanical allodynia at 30 mg/kg, po after 2 hrs; format: functional; procedure, shortened: as §2
[18] = system: Rattus norvegicus; assay: Neurotoxicity in rat assessed as motor coordination at 100 mg/kg, po after 3 hrs; format: toxicity, organism-based; design: dose 100 mg/kg, route oral; conditions: in vivo; procedure, shortened: as §5
[19] = system: Blood; assay: Drug metabolism in Sprague-Dawley rat assessed as 3-trifluoromethylbenzenesulfonamide level in blood at 10 mg/kg, po after 8 hrs; format: ADME, organism-based; design: dose 10 mg/kg, route oral; conditions: in vivo
Procedure, shortened: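 Male Sprague-Dawley rats were given a 10 mg/kg oral dose. Parent and metabolite concentrations were measured in whole blood and brain over time, including 8 h postdose.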

[20] = Fraction unbound in rat plasma; format: ADME, cell-free
[21] = Plasma concentration in vagotomized dog at 10 mg/kg, iv after 90 mins; format: ADME, organism-based, Canis lupus familiaris; design: dose 10 mg/kg, route intravenous
Procedure, shortened: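 Anesthetized, vagotomized dogs; intravenous infusion in sequential rising doses of 1, 3 and 10 mg/kg (cumulative); plasma exposure sampled at indicated time points, n = 3.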

[22] = system: Rattus norvegicus; assay: Antinociceptive activity in rat assessed as reversal of complete Freund's adjuvant-induced pain at 30 mg/kg, po after 1 hr; format: functional; procedure, shortened: as §4
[23] = system: Rattus norvegicus; assay: Antinociceptive activity in rat assessed as reversal of complete Freund's adjuvant-induced pain at 10 mg/kg, po after 3 hrs; format: functional
Procedure, shortened: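 Rats had complete Freund's adjuvant-induced inflammatory pain and got oral dosing. Allodynia was read at 1 and 3 h postdose. Percent reversal per rat = (postdose − predose)/(preinjury − predose). Groups had at least six animals, reported as mean + SEM.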

[24] = Plasma concentration in rat SNL neuropathic pain model at 10 mg/kg, po after 3 hrs; format: ADME, organism-based; design: dose 10 mg/kg, route oral
Procedure, shortened: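 Rats with spinal nerve ligation; separate SNL-treated rats given single oral 10 mg/kg dose; plasma exposure measured 3 h postdose.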

[25] = system: Liver microsomes; assay: Drug metabolism in rat liver microsomes assessed as assessed as 3-trifluoromethylbenzenesulfonamide level level; format: ADME, Microsome

SMILES: CS(=O)(=O)c1ccc(F)cc1C(=O)N1CCC(N(C2CC2)S(=O)(=O)c2cccc(C(F)(F)F)c2)CC1
- inhibition at 10 µM [1]: 32%
- Activity [2]: 45%
- Activity [3]: Non-toxic
- Activity [4]: 9%
- remaining at 1 h, 1 µM [5]: 30%
- inhibition at 1 µM [6]: 18%
- half-life [7]: 1.3 h
- Activity [8]: 57%
- concentration at 3 h [9]: 11.9 µM
- Activity [10]: Non-toxic
- Activity [11]: Dose-dependent effect
- pEC50 [12]: 6.37
- concentration at 3 h [13]: 9.5 µM
- AUC/dose [14]: 0.86 µM·kg·h/mg
- inhibition [15]: 84%
- Activity [16]: Non-toxic
- Activity [17]: 38%
- Activity [18]: Non-toxic
- Drug metabolism [19]: 6.1 µM
- fraction unbound [20]: 0.02
- concentration at 1.5 h [21]: 20.4 µM
- Activity [22]: 66%
- Activity [23]: 49%
- concentration at 3 h [24]: 1.26 µM
- Drug metabolism [25]: Active
